Screening results: PubChem BioAssay, several laboratories
Hits are enriched below; roughly 0.72% of the tested compounds scored in any of these assays.
AI-2 QS modul = Vibrio harveyi AI-2 quorum sensing modulators, primary screen, JMH597 strain, luminescence/OD600 ratio; Vibrio harveyi JMH597 AI-2 luminescence/OD600 ratio, 9 h; stronger effect = lower value; strain lacks LuxN and CqsS sensors; 0 = neutral-control median; activity change, % at 7.5 µM; 0.4% of 300,000 active; in the data active means activity change below about -75%, passing the limit was not always enough; inconclusive means no clear call, values can overlap the other calls;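 further: luminescence divided by OD600 gain over 9 h not by final OD600 alone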
PolyA inhibitor = polyadenylation inhibitors in yeast reporter cells, primary screen, luminescence, S. cerevisiae. S. cerevisiae SKY197-pL101 polyadenylation reporter, beta-gal luminescence; efflux-impaired pdr1/pdr3 knockout yeast; score 100 = 6 SD above DMSO. activity score, % at 12 µM. 0.02% of 300,000 active. AID 1875, 2009;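 active means lowest replicate activity score at least 50, where 100 means six control SD above control mean; inconclusive means lowest score under 50 but half or more replicates reach 50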;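 further: yeast exposed to compound for 9 h at 30 °C; higher score means more reporter readthrough which indicates perturbed polyadenylation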
GSK3A inh = blockers of GSK3A enzyme activity – biochemical, luminescence, cell-free homogeneous, HTS, primary screen. Glycogen synthase kinase-3 alpha (Homo sapiens), P49840. GSK-3 alpha kinase, ADP-Glo luminescence, 60 min. inhibition, % at 10 µM. 0.1% of 320,000 active. AID 2650, 2010;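 active means more than half of replicates show inhibition above 20%; inconclusive means some but at most half of replicates above 20% inhibition; inactive means no replicate shows inhibition above 20%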;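 further: GST-tagged GSK-3 alpha with peptide substrate and 25 µM ATP; 0% = DMSO neutral wells and 100% = GW8510 positive control wells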
Yeast superoxide = reduction of superoxide in aged yeast, primary screen, HTS; S. cerevisiae aged cells, superoxide DHE fluorescence; stronger effect = lower value; superoxide response (% of plate mean), % at 10 µM; 0.18% of 330,000 active;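 active means superoxide response under a set limit, about three screen SD below normal, cut at about 65% in these data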;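 further: yeast aged for seven days with compound at 30 °C before DHE staining; 100% = average MFI of all compound-treated wells on the plate with controls excluded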
STK33 kinase inh = inhibitors of purified STK33 kinase, primary screen, biochemical, ADP-Glo luminescence, homogeneous, cell-free; Serine/threonine-protein kinase 33 (Homo sapiens), Q9BYT3; MBP phosphorylation; inhibition, % at 10 µM; 0.073% of 320,000 active;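 active means inhibition at or above 25%, using the most active replicate where run in duplicate; inactive means inhibition below 25%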
Target sequence (Q9BYT3 whole entry, looked up): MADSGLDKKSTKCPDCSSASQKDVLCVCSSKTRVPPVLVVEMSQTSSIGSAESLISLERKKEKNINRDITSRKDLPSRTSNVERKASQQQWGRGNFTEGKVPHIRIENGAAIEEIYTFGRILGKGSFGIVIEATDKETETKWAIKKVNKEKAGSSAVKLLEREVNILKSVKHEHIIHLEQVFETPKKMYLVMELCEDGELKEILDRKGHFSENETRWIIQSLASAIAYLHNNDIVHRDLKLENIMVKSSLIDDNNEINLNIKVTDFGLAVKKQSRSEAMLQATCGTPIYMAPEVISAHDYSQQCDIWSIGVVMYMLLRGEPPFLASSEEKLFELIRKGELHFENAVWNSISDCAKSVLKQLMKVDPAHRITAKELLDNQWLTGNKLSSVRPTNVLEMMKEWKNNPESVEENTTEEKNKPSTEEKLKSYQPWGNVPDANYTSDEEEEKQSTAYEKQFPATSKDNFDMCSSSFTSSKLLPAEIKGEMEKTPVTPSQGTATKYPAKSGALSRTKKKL
GSK3beta inhib = human GSK3beta kinase inhibitors, primary screen, biochemical, cell-free homogeneous, HTS; Glycogen synthase kinase-3 beta (Homo sapiens), P49841; GST-GSK3beta kinase, ADP-Glo luminescence, 60 min; stronger effect = lower value; activity score (negative = inhibition), % at 10 µM; 0.038% of 300,000 active; AID 2097, 2009;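 active means more than half of replicate wells score below -50%, meaning over 50% inhibition versus plate controls; inconclusive means some replicates but at most half score below -50%; inactive means no replicate scores below -50%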;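 further: 0% = median DMSO wells and -100% = median GW8510 positive control wells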
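Test system – GST-tagged human GSK3beta kinase, cell-free · Incubation – 60 min enzyme reaction, room temperature · Signal – ADP-Glo luminescence · Also added – peptide substrate and ATP at 25 µM · Controls – DMSO neutral wells and GW8510 at 20 µM as positive · Buffer or medium – Tris/MgCl2 kinase buffer · Measure – Luminescence-derived activity versus plate DMSO and GW8510 wells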
Numbers without * were called inactive; u = inconclusive; x = not tested or not shown.

SMILES	AI-2 QS modul	PolyA inhibitor	GSK3A inh	Yeast superoxide	STK33 kinase inh	GSK3beta inhib
CN=C(NC#N)SCC(=O)c1ccc(Cl)cc1Cl	-15	-15	77*	101	3	-71*
O=C(NC(=S)NCc1ccccc1)c1cccs1	10	-11	1	107	0	6
CC(C)(C)NC(=O)c1ccc2nsnc2c1	13	-4	0	98	-2	-2
COc1cc(-c2nnc(NC(=O)c3ccc(S(=O)(=O)N4CCOCC4)cc3)o2)cc(OC)c1OC	17	-11	0	94	-4	1
c1cncc(-c2nc(NCCCn3ccnc3)c3ccccc3n2)c1	25	10	71*	93	12	-55*
O=C(Nc1oc2ccccc2c(=O)c1-c1ccc(Cl)cc1)c1ccco1	41	-6	x	95	-1	1
CCN1Cc2cc(OC)ccc2-c2ccccc2S1(=O)=O	x	x	x	124	x	x
O=C(c1cccc(Cl)c1)N1CCN(Cc2ccc3c(c2)OCO3)CC1	18	-10	0	102	-1	0
CCN1CCN(C(=O)c2cc3cc(Cl)ccc3[nH]2)CC1	-77*	5	8	95	-2	-1
O=C(NCc1ccc(Cl)cc1)C1CCN(S(=O)(=O)c2cccnc2)CC1	-79*	-1	1	106	-1	-2
COc1ccc(-c2nc3c(s2)CN(S(C)(=O)=O)CC3)cc1OC	21	14	6	97	0	4
CC1CCCCN1S(=O)(=O)c1ccc(C(=O)Nc2nnc(-c3ccccn3)o2)cc1 (stereo not given)	19	-1	-1	82	0	1
Cc1nc(Nc2ccc(Cl)cc2)c2nnn(Cc3ccccc3)c2n1	17	0	-3	110	-2	-2
Cc1ccccc1NC(=O)CN1C(=O)N/C(=C\c2ccccc2OCc2ccc(C(=O)O)cc2)C1=O	19	9	0	98	0	2
Cc1cn(C2OC(CC(=O)Oc3ccccc3)C(O)C2O)c(=O)[nH]c1=O (stereo not given)	29	15	52*	96	0	-25
COc1cccc2c1cc1c(=O)n(CC(=O)NCCCN3CCCCC3)nc(C)n12	11	11	-1	88	0	-60*
Nc1sc(-c2ccccc2)n[n+]1Cc1cccc2cccnc12	-88*	-2	-1	94	0	-1
COc1cc(/C=C2\SC(=S)N(NS(=O)(=O)c3ccccc3)C2=O)ccc1O	57	85*	-2	102	3	7
Cc1ccc(NC(=O)c2ncn(CC(=O)NCC(C)c3ccccc3)n2)cc1C (stereo not given)	x	x	x	89	x	x
CCOC(=O)c1ccc(NC(=O)Cn2nc(C)c3ccccc3c2=O)cc1	-97*	15	2	97	-3	2
O=C(c1ccc(N2CCCC2=O)cc1)N1CCN(c2ccccc2Cl)CC1	x	x	-3	45*	0	x
COc1ccc(Cc2noc(CN3CCCC(OCc4ccccn4)C3)n2)cc1OC (stereo not given)	28	3	x	108	2	0
CCC1(c2ccc(F)cc2)NC(=O)N(CC(=O)NCc2ccc(C)cc2)C1=O (stereo not given)	-78*	-1	-3	113	-1	-1
O=C(CN1CCCCCC1)Nc1ccc(F)c(F)c1	3	3	0	100	1	-3
Cc1cc(-c2ccc3ccccc3c2)n2ncnc2n1	-1	-2	-8	100	0	-3
SMILES	AI-2 QS modul	PolyA inhibitor	GSK3A inh	Yeast superoxide	STK33 kinase inh	GSK3beta inhib
Cc1ccc2nc(Cl)c3nnnn3c2c1	-86*	-5	-1	131	-1	3
Cc1cccc(N=C2NC(=O)/C(=C\c3cccs3)S2)c1	18	7	-4	129	2	-2
COc1cc(/C=C2\SC(=S)N(NC(=O)c3ccncc3)C2=O)ccc1O	30	92*	-1	102	0	-3
CC(=O)Nc1ccc(NC(=O)CSc2nnc(-c3ccco3)o2)cc1	2	-10	-1	100	0	3
CC(C)CNC(=O)C(=O)NCCC1CCCCN1S(=O)(=O)c1cccs1 (stereo not given)	20	13	2	92	-2	2
CCn1cc(S(=O)(=O)N2CCN(c3ccc(Cl)cc3)CC2)cn1	9	-12	3	100	-1	-2
Cc1cc(O)ccc1NS(=O)(=O)c1ccc2c3c(cccc13)C(=O)N2	0	-1	14	100	41*	-5
CC1CCN(C(=O)c2cc(-c3ccc(Cl)c(Cl)c3)on2)CC1	-80*	11	-3	75	-1	-2
O=C1CCC(C(=O)N2CCC(CO)CC2)CN1Cc1ccc(Cl)cc1 (stereo not given)	21	27	0	99	-2	2
COc1ccc(CC(=O)Nc2ccc(-c3csc(C)n3)cc2)cc1	10	-2	-2	100	3	-1
COc1ccc(/C=N/Nc2ccc(C(=O)O)cc2)cc1Br	-96*	-8	4	89	1	0
CN(Cc1c(C(=O)N/N=C/c2ccc(O)cc2)nnn1-c1nonc1N)c1ccccc1	-2	15	75*	91	6	2
CC(=O)Oc1ccc(N(c2ccccc2)S(=O)(=O)c2ccc(C)cc2)cc1	-11	-6	0	101	0	-8
c1ccc(CSc2ccc(-c3ccco3)nn2)cc1	-77*	-13	x	87	x	1
CCOC(=O)C1=C(c2ccccc2)Nc2ncnn2C1c1ccc(C(=O)O)cc1 (stereo not given)	1	23	2	103	0	1
O=C(CCSc1ccccc1)Nc1ccc(S(=O)(=O)Nc2ncccn2)cc1	-79*	10	0	115	-1	1
O=C(c1ccc(Oc2cc(Cl)cc(Cl)c2)o1)N1CCCCC1	12	-15	-5	88	-1	2
O=C(COC(=O)CNC(=O)c1cccc(OC(F)F)c1)NNC(=O)c1ccccc1	x	x	-7	90	-1	x
Cc1ccc(S(=O)(=O)c2nnn(-c3cccc(F)c3)c2N)cc1	-97*	19	x	107	-1	-1
O=C(Nc1cccc(NC(=O)c2ccccc2Cl)c1)c1ccc([N+](=O)[O-])o1	-191*	-20	-1	124	0	-2
O=c1cc(-c2ccccc2)nc2cc(-c3ccco3)[nH]n12	17	-9	0	63*	-2	5
COc1cc(N2C(=O)C=CC2=O)c(OC)cc1Cl	-92*	-5	-1	98	0	1
O=C1Nc2cc(C(=O)NCCCN3CCCC3)ccc2S/C1=C/c1ccccc1F	-4	-13	42	120	1	-67*
